Experimental findings from ChEMBL document CHEMBL1123024, “5,6-Diaryl-2,3-dihydroimidazo[2,1-b]thiazoles: a new class of immunoregulatory antiinflammatory agents” (1985) are described below.

Structures are written as SMILES.

Experiment [1] relates to Rattus norvegicus. Put plainly: Compound was tested by carrageenan-induced paw edema for percent change in paw volume of control sham operated rats at 50 mg/kg; the %change is Not statistically significant. The format is functional. The method, boiled down:
(§1)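 Normal, adrenalectomized or sham-operated Lewis rats were dosed po in 0.5% tragacanth, hydrated. 1 h later paw volume was read, then […] of 1% carrageenan in 0.9% saline was injected into the right hindpaw plantar surface. Volume was re-read at 3 h. Percent change, treated vs control; Student's t test.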

In experiment [2] the test system is Rattus norvegicus. Put plainly: The compound was tested for percent change in immune R16 inflammatory lesions in rat adjuvant-induced arthritis at 50 mg/kg. The format is functional. An outline of the steps:
(§2)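 Male Wistar rats received 0.75 mg M. butyricum in paraffin oil intradermally into the left hindpaw. Compounds were given daily po in 0.5% tragacanth from the injection day for 17 days, skipping days 4, 5, 11 and 12. Leg volumes were read by mercury displacement: left leg on day 3, both legs on day 16. Eight treated rats vs 16 vehicle controls; Student's t test. ED25 is the dose giving a 25% volume decrease, from at least three doses, with 95% limits by Fieller's theorem.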

For experiment [3], the system named is Rattus norvegicus. Put plainly: The compound was tested for percent change in nonimmune L3 inflammatory lesions in rat adjuvant-induced arthritis at 50 mg/kg; the %change is Not statistically significant. Type of experiment: functional. An outline of the steps: as §2
For experiment [4], the species on record is Mus musculus. The experiment can be described thus: Immunoregulatory activity against oxazolone induced mouse contact sensitivity was evaluated as percent change. The format is functional. The method, boiled down: (§3)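 Male C57B1/6 mice were sensitized with 0.1 mL of 5% oxazolone in absolute ethanol on the clipped abdomen. At 45 h the left hind leg was challenged with 5% oxazolone. Compound was given po in 0.5% tragacanth. Edema was read plethysmographically 24 h later as left minus right leg volume. Six mice vs eight controls; Student's t test.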

The subject of experiment [5] is Rattus norvegicus. Put plainly: The compound was tested for percent change in nonimmune L16 inflammatory lesions in rat adjuvant-induced arthritis at 50 mg/kg. Type of experiment: functional. An outline of the steps:
as §2

Experiment [6] relates to Mus musculus. The experiment can be described thus: Immunoregulatory activity against oxazolone induced mouse contact sensitivity was evaluated as percent change at a dose of 10 mg/kg. Type of experiment: functional. An outline of the steps:
as §3

Experiment [7] relates to Rattus norvegicus. The experiment can be described thus: The compound was tested for percent change in nonimmune L3 inflammatory lesions in rat adjuvant-induced arthritis at 50 mg/kg. The format is functional. An outline of the steps:
as §2

For experiment [8], the species on record is Mus musculus. Put plainly: Immunoregulatory activity against oxazolone induced mouse contact sensitivity was evaluated as percent change; the % change in Not statistically Significant. Type of experiment: functional. An outline of the steps:
as §3

Experiment [9] concerns Rattus norvegicus. The experiment can be described thus: Compound was tested by carrageenan -induced paw edema for percent change in paw volume of control sham operated rats at 50 mg/kg; the % change was Not statistically significant. Type of experiment: functional. The method, boiled down:
as §1

The species entered for experiment [10] is Mus musculus. Put plainly: Immunoregulatory activity against mouse contact sensitivity was evaluated as percent change. Type of experiment: functional. The method, boiled down:
as §3

In experiment [11] the test system is Rattus norvegicus. The experiment can be described thus: Percent change in nonimmune L16 inflammatory lesions in rat adjuvant-induced arthritis at 50 mg/kg. The format is functional. The method, boiled down: as §2
The test system of experiment [12] is Rattus norvegicus. Put plainly: Percent change in immune R16 inflammatory lesions in rat adjuvant-induced arthritis at 50 mg/kg. The format is functional. The method, boiled down: as §2
In experiment [13] the test system is Rattus norvegicus. Put plainly: Compound was tested by carrageenan -induced paw edema for percent change in paw volume of control sham operated rats at 50 mg/kg. Type of experiment: functional. The method, boiled down:
as §1

The test system of experiment [14] is Rattus norvegicus. The experiment can be described thus: Percent change in nonimmune L3 inflammatory lesions in rat adjuvant-induced arthritis at 50 mg/kg. The format is functional. The method, boiled down:
as §2

Experiment [15] is filed under the species Rattus norvegicus. Put plainly: Inhibition of immune, R16 inflammatory lesions was measured. Type of experiment: functional. An outline of the steps:
as §2

Experiment [16] is filed under the species Rattus norvegicus. Put plainly: Inhibition of primary nonimmune, L3 inflammatory lesions was measured. The format is functional. The method, boiled down: as §2
Experiment [17] relates to Mus musculus. Put plainly: Change in paw edema in oxazolone -induced arthritic mice at 50 mg/kg.
The test system of experiment [18] is Rattus norvegicus. The experiment can be described thus: Compound was tested by carrageenan -induced paw edema for percent change in paw volume of control in adrenalectomized operated rats at 50 mg/kg. The format is functional. An outline of the steps:
as §1

Experiment [19] is filed under the species Rattus norvegicus. The experiment can be described thus: Inhibition of secondary nonimmune, L16 inflammatory lesions was measured. Type of experiment: functional. The method, boiled down:
as §2

In experiment [20] the test system is Rattus norvegicus. The experiment can be described thus: Change in 7S hemagglutinination titers in adjuvant-induced arthritic rats at 50 mg/kg. The format is functional.
In experiment [21] the test system is Mus musculus. Put plainly: Change in paw edema in methotrexate-suppressed oxazolone -induced contact sensitivity in mice at 50 mg/kg. Type of experiment: functional.
Experiment [22] concerns Rattus norvegicus. Put plainly: Change in 19S hemagglutinination titers in adjuvant-induced arthritic rats at 50 mg/kg. The format is functional.
Experiment [23] has as its system Rattus norvegicus. Put plainly: Compound was tested by carrageenan -induced paw edema for percent change in paw volume of control sham operated rats at 100 mg/kg. Type of experiment: functional. An outline of the steps:
as §1

The test system of experiment [24] is Rattus norvegicus. The experiment can be described thus: The compound was tested for percent change in immune R16 inflammatory lesions in rat adjuvant-induced arthritis at 50 mg/kg; the % change was Not Significant. The format is functional. An outline of the steps:
as §2

For experiment [25], the species on record is Rattus norvegicus. The experiment can be described thus: animal or person.
The species named for experiment [26] is Rattus norvegicus. The experiment can be described thus: animal or person. The source holds these as a separate data set.
The species named for experiment [27] is Rattus norvegicus. Put plainly: animal or person. The source holds these as a separate data set.
For experiment [28], the species on record is Rattus norvegicus. The experiment can be described thus: Inhibition of primary nonimmune L3 inflammatory lesions was measured. Type of experiment: functional. The method, boiled down: as §2
For experiment [29], the system named is Mus musculus. The experiment can be described thus: Change in paw edema in methotrexate-suppressed oxazolone -induced contact sensitivity in mice at 5 mg/kg; % change was not statistically significant. The format is functional.
For experiment [30], the species on record is Rattus norvegicus. The experiment can be described thus: Inhibition of immune R16 inflammatory lesions was measured.; activity value ranges from 0.17 - 1.73. The format is functional. The method, boiled down: as §2
Experiment [31] relates to Rattus norvegicus. The experiment can be described thus: Compound was tested by carrageenan -induced paw edema for percent change in paw volume on treated vs. control adrenalectomized rats. Type of experiment: functional. The method, boiled down: as §1
The species entered for experiment [32] is Rattus norvegicus. The experiment can be described thus: Inhibition of secondary nonimmune L16 inflammatory lesions was measured; activity value ranges from 0.19 - 0.79. Type of experiment: functional. An outline of the steps: as §2
For experiment [33], the system named is Mus musculus. The experiment can be described thus: Change in paw edema in oxazolone -induced arthritic mice at 5 mg/kg.
Experiment [34] concerns Rattus norvegicus. Put plainly: Compound was tested by carrageenan -induced paw edema for percent change in paw volume of control sham operated rats. The format is functional. An outline of the steps:
as §1

Experiment [35] has as its system Rattus norvegicus. The experiment can be described thus: The compound was tested for percent change in immune R16 inflammatory lesions in rat adjuvant-induced arthritis at 50 mg/kg; the % change was not statistically significant. The format is functional. An outline of the steps:
as §2

The test system of experiment [36] is Rattus norvegicus. Put plainly: The compound was tested for percent change in nonimmune L3 inflammatory lesions in rat adjuvant-induced arthritis at 50 mg/kg; the % change was not statistically significant. The format is functional. An outline of the steps:
as §2

The species entered for experiment [37] is Mus musculus. Put plainly: Immunoregulatory activity against oxazolone induced mouse contact sensitivity was evaluated as percent change; the % change was not statistically significant. The format is functional, organism-based. An outline of the steps:
as §3

Experiment [38] concerns Rattus norvegicus. The experiment can be described thus: The compound was tested for percent change in nonimmune L16 inflammatory lesions in rat adjuvant-induced arthritis at 50 mg/kg; the %change is Not statistically significant. The format is functional. The method, boiled down:
as §2

Experiment [39] concerns Rattus norvegicus. Put plainly: The compound was tested for percent change in immune R16 inflammatory lesions in rat adjuvant-induced arthritis at 50 mg/kg; the %change is Not statistically significant. Type of experiment: functional. The method, boiled down:
as §2

Take `O=S1(=O)CCn2c1nc(-c1ccc(F)cc1)c2-c1ccc(F)cc1`: the Change in experiment [1] is 3%; in [2], -34%; in experiment [3], -6%; in experiment [4], 20%; in experiment [5], -17%.
In the case of `COc1ccc(-c2nc3n(c2-c2ccc(OC)cc2)CC[S+]3[O-])cc1` (stereo not given), the Change in [6] was 76%; in [7], -24%; in experiment [2], -32%; in experiment [5], -29%.
Consider `C[S+]([O-])c1ccc(-c2nc3n(c2-c2ccc([S+](C)[O-])cc2)CC[S+]3[O-])cc1` (stereo not given), for which the Change in [7] is listed as -27%; in experiment [8], 38%; in [2], -47%; in experiment [9], 10%; in experiment [5] it was -44%.
Turning to `CSc1ccc(-c2nc3n(c2-c2ccc(SC)cc2)CCS3)cc1`, the Change in experiment [10] is given as 73%; in experiment [11] it was -36%; in experiment [12] it was -38%; in experiment [13] it was -33%; in experiment [14], -25%.
As for `COc1ccc(-c2nc3n(c2-c2ccc(OC)cc2)CCS3)cc1`, the ED25 in experiment [15] was found to be 24.4 mg/kg; in experiment [16] it was 32.9 mg/kg; in experiment [19], 18.7 mg/kg. Also, the Change in experiment [10] is listed as 211%; in experiment [11], -34%; in experiment [17] it was 211%; in experiment [12], -21%; in [18], -58%; in experiment [13], -63%. Moreover, the Change is listed as -24% in experiment [14], -3.7% in experiment [20], 156% in [21] and 1.2% in [22].
`COc1cccc(-c2nc3n(c2-c2cccc(OC)c2)CCS3)c1`: the Change in experiment [10] is 166%; in experiment [11], -4%; in experiment [12] it was -16%; in [14], 0%; in experiment [23], -3%.
On to `c1ccc(-c2nc3n(c2-c2ccccc2)CCS3)cc1`, for which the Change in experiment [11] was -4%; in [12], -4%; in experiment [13] it was -9%; in experiment [14], -12%; in [23], -7%.
In the case of `COc1ccc(-c2nc3n(c2-c2ccc(OC)cc2)CCS3(=O)=O)cc1`, the Change was -11% in experiment [7], -7% in [24], 95% in [4] and -12% in [5].
As for `c1ccc([C@H]2CN3CCSC3=N2)cc1` [LEVAMISOLE], the ED25 in experiment [25] was found to be 73.4 mg/kg; in experiment [26] it was 127 mg/kg; in [27], 44.4 mg/kg.
Consider `Cl.Fc1ccc(-c2nc3n(c2-c2ccc(F)cc2)CCS3)cc1`, for which the Change in experiment [10] is listed as 79%; in [11] it was -36%; in [12], -49%; in [13], -9%; in [14], -39%; in experiment [23] it was 6%.
For `COc1ccc(-c2nc(C(F)(F)F)[nH]c2-c2ccc(OC)cc2)cc1` [FLUMIZOLE], the ED25 in experiment [28] came to 11 mg/kg; in experiment [30], 0.78 mg/kg; in [32] it was 0.45 mg/kg. In addition, the Change was 3% in [29], -47% in [31], -28% in [33] and -48% in experiment [34].
With `FC(F)(F)c1ccc(-c2nc3n(c2-c2ccc(C(F)(F)F)cc2)CCS3)cc1`, the Change in [10] is recorded as 89%; in experiment [11], 12%; in experiment [12], 1%; in experiment [14] it was 0%; in [23], 4%.
For the compound `COc1ccc(-c2nc3sccn3c2-c2ccc(OC)cc2)cc1`, the Change in experiment [35] is 0%; in experiment [36], -6%; in experiment [5], -9%; in experiment [37] it was “Not significant”.
`COc1cccc(-c2nc3n(c2-c2cccc(OC)c2)CC[S+]3[O-])c1` (stereo not given): the Change turned out to be 9% in experiment [38], 7% in [39], 4% in [3] and 59% in experiment [4].
